Laboratory results reported in ChEMBL document CHEMBL5137122, “The Natural Products Withaferin A and Withanone from the Medicinal Herb Withania somnifera Are Covalent Inhibitors of the SARS-CoV-2 Main Protease” (J Nat Prod, 2022).
pIC50: −log10 of the molar value. The source made the active and inactive calls.

Assays:
[1] = molecular target: Replicase polyprotein 1ab (Severe acute respiratory syndrome coronavirus 2) (UniProt P0DTD1); test: Inhibition of SARS-COV2 main protease mediated cytotoxicity against human HepG2 cells transfected with pCMV3-2019-nCoV-3CLpro plasmid assessed as increase in cell number at 5 uM measured at 48 hrs by Nucblue dye based microscopic analysis
Procedure, shortened: (§1)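 HepG2 or A549 cells (3×10^5) were lipofected 16 h after seeding with 3 µg pCMV3-2019-nCoV-3CLpro in serum-free DMEM for 8 h, then grown in complete medium for 12 h. Cells were trypsinised and 1×10^4 replated with hygromycin B (200 µg) plus compound or E64 (5 µM) for 48 h. NucBlue (Hoechst 33342) was added for 30 min at 37 °C, then imaging and hemocytometer counts against nontransfected cells.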

[2] = molecular target: Replicase polyprotein 1ab (Severe acute respiratory syndrome coronavirus 2) (UniProt P0DTD1); test: Inhibition of SARS-COV2 main protease mediated cytotoxicity against human A549 cells transfected with pCMV3-2019-nCoV-3CLpro plasmid assessed as increase in cell number at 5 uM measured at 48 hrs by Nucblue dye based microscopic analysis; procedure, shortened: as §1
[3] = molecular target: Replicase polyprotein 1ab (Severe acute respiratory syndrome coronavirus 2) (UniProt P0DTD1); test: Inhibition of SARS-COV2 main protease mediated cytotoxicity against human A549 cells transfected with pCMV3-2019-nCoV-3CLpro plasmid assessed as increase in cell number measured at 48 hrs in presence of buthionine sulfoximine by Nucblue dye based microscopic analysis
Procedure, shortened: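 Transfected A549 cells were pretreated with 500 µM buthionine sulfoximine. At 20 h post-transfection, compound or E64 (5 µM) was added with 1 mM BSO. After 48 h, cells were stained with NucBlue (Hoechst 33342), imaged and counted, with nontransfected cells handled identically.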

[4] = molecular target: Replicase polyprotein 1ab (Severe acute respiratory syndrome coronavirus 2) (UniProt P0DTD1); test: Inhibition of recombinant SARS-COV2 main protease expressed in Escherichia coli Rosetta cells at 5 uM using DABCYL-KTSAVLQSGFRKME-EDANS as substrate pre-incubated for 60 mins followed by substarte addition measured at 5 min by FRET-based assay relative to control
Procedure, shortened: (§2)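 Time-course variant of the FRET assay: fixed inhibitor concentration with preincubation times varied (5–120 min, 37 °C) in 50 mM Tris pH 7.4 with 2 µM EDTA. Conditions were 0.5 µM MPro with 5 µM inhibitor, or 0.25 µM MPro with 0.5 µM inhibitor.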

[5] = molecular target: T1, Replicase polyprotein 1ab (Severe acute respiratory syndrome coronavirus 2, UniProt P0DTD1); test: Inhibition of recombinant SARS-COV2 main protease expressed in Escherichia coli Rosetta cells using DABCYL-KTSAVLQSGFRKME-EDANS as substrate pre-incubated for 60 mins followed by substarte addition measured at 30 min in presence of GSH by FRET-based assay
Procedure, shortened: (§3)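 FRET assay with purified E. coli-expressed MPro (0.5 µM) in 50 mM Tris pH 7.4 with 2 µM EDTA and no DTT. MPro was preincubated 60 min at 37 °C with a range of inhibitor concentrations, with 5 mM GSH added for line 12. IC50 came from initial rates.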

[6] = molecular target: T1, Replicase polyprotein 1ab; test: Inhibition of recombinant SARS-COV2 main protease expressed in Escherichia coli Rosetta cells using DABCYL-KTSAVLQSGFRKME-EDANS as substrate pre-incubated for 60 mins followed by substarte addition by FRET-based assay; procedure, shortened: as §3
[7] = molecular target: Replicase polyprotein 1ab (Severe acute respiratory syndrome coronavirus 2) (UniProt P0DTD1); test: Inhibition of SARS-COV2 main protease mediated cytotoxicity against human A549 cells transfected with pCMV3-2019-nCoV-3CLpro plasmid assessed as increase in cell number and measured at 48 hrs by calcien AM staining based microscopic analysis
Procedure, shortened: (§4)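 3-D organoid-like culture: pCMV3-2019-nCoV-3CLpro-transfected or nontransfected HepG2 or A549 cells (3000 cells/µL) were mixed 1:1 with growth factor-reduced Matrigel, with drug-containing medium added at the same time. Viable cells were imaged after calcein AM staining. Organoids were then melted on ice, pelleted, trypsinised and counted by hemocytometer.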

[8] = molecular target: Replicase polyprotein 1ab (Severe acute respiratory syndrome coronavirus 2) (UniProt P0DTD1); test: Inhibition of recombinant SARS-COV2 main protease expressed in Escherichia coli Rosetta cells at 0.5 uM using DABCYL-KTSAVLQSGFRKME-EDANS as substrate pre-incubated for 60 mins followed by substarte addition and measured at 30 min by FRET-based assay relative to control; procedure, shortened: as §2
[9] = molecular target: Replicase polyprotein 1ab (Severe acute respiratory syndrome coronavirus 2) (UniProt P0DTD1); test: Binding affinity to recombinant SARS-COV2 main protease expressed in Escherichia coli Rosetta cells at 2 uM measured after 16 hrs by LC-MS analysis based equilibrium dialysis method
Procedure, shortened: (§5)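 Purified His-GST-tagged MPro expressed in E. coli Rosetta and released with HRV3C protease. MPro (30 µg) in 50 mM potassium phosphate pH 7.5 with 2 µM compound was dialysed against the same solution without protein (3.5 kDa cutoff) for 16 h at room temperature. Drug in the dialysate was quantified by LC-MS or LC-MS/MS against a no-protein control. The dialyser contents were then denatured and drug re-measured.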

[10] = molecular target: Replicase polyprotein 1ab (Severe acute respiratory syndrome coronavirus 2) (UniProt P0DTD1); test: Inhibition of SARS-COV2 main protease mediated cytotoxicity against human HepG2 cells transfected with pCMV3-2019-nCoV-3CLpro plasmid assessed as increase in cell number and measured at 48 hrs by calcien AM staining based microscopic analysis; procedure, shortened: as §4
[11] = molecular target: Replicase polyprotein 1ab (Severe acute respiratory syndrome coronavirus 2) (UniProt P0DTD1); test: Inhibition of SARS-COV2 main protease mediated cytotoxicity against human A549 cells transfected with pCMV3-2019-nCoV-3CLpro plasmid assessed as GSH level measured at 48 hrs in presence of buthionine sulfoximine by Nucblue dye based microscopic analysis; format: cell-based
[12] = molecular target: Replicase polyprotein 1ab (Severe acute respiratory syndrome coronavirus 2) (UniProt P0DTD1); test: Binding affinity to recombinant SARS-COV2 main protease expressed in Escherichia coli Rosetta cells at 2 uM measured after 16 hrs by LC-MSMS analysis based equilibrium dialysis method; procedure, shortened: as §5

Compound	inhibition [1]	inhibition [2]	inhibition [3]	inhibition [4] [%]	pIC50 [5]	pIC50 [6]	inhibition [7]	inhibition [8] [%]	Activity [9]	inhibition [10]	inhibition [11]	Activity [12]
CC(C)C[C@H](NC(=O)[C@H]1O[C@@H]1C(=O)O)C(=O)NCCCCN=C(N)N	Active	Active	Active									
CC1=C(CO)C(=O)O[C@@H]([C@@H](C)[C@H]2CC[C@H]3[C@@H]4C[C@H]5O[C@]56[C@@H](O)C=CC(=O)[C@]6(C)[C@H]4CC[C@]23C)C1 [WITHAFERIN A]	Active	Active	Active	100	6.20	6.27	Active	80	Active	Active	Active	
CC1=C(C)C(=O)O[C@@H]([C@@H](C)[C@@]2(O)CC[C@H]3[C@@H]4[C@@H]5O[C@@H]5[C@@]5(O)CC=CC(=O)[C@]5(C)[C@H]4CC[C@@]32C)C1 [WITHANONE]	Active	Active	Active			5.74	Active			Active	Active	Active
